# Test results: ChEMBL document CHEMBL1629643, “Naturally occurring Class A ss-lactamases from the Burkholderia cepacia complex” (Antimicrob Agents Chemother, 2009)
# B1: PenB class A beta-lactamase (Burkholderia cenocepacia), B8R6A5 (protein)
# chain: MTYSSKRRTLLLAAATAPLVLTATACASRQAAAPDPATAAAAAAADAMAPAAAAATLADLERDAGGRLGVCAIDTASGRVIEHRAGERFPFCSTFKAMLSAAVLAQSVERPGLLQQRVKYTKADLVNYSPVSEKHVGAGMTVAALCEATIQYSDNSAANLLMKLIGGPSAVTAYARSIGDDAFRLDRWETELNTALPGDPRDTTTPAAMAASIRVLTLGDALPAAQRAQLVAWLRGNKVGDKRIRAGVPAGWTVGDKTGTGDYGTTNDAGVIWPTSRAPIVLAVYYTQTRADARAKDDVIASVARIVAQTFG
# How the values were obtained:
# [1] = tested on: Burkholderia cenocepacia; assay: Antimicrobial activity against Burkholderia cenocepacia 07-34 expressing beta-lactamase PenB1; assay type: functional
# Method in brief: (§1)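 MICs measured by broth microdilution and by Etest on clinical B. cenocepacia isolates grown for 18 h in Trypticase soy broth (30°C and 37°C). Susceptibility was read against CLSI guidelines.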
# [2] = tested on: Burkholderia cenocepacia; assay: Antimicrobial activity against Burkholderia cenocepacia 09-54 expressing beta-lactamase PenB2; assay type: functional; method in brief: as §1
# [3] = tested on: Burkholderia cenocepacia; assay: Antimicrobial activity against Burkholderia cenocepacia 212 expressing beta-lactamase PenB3; assay type: functional; method in brief: as §1
# [4] = tested on: Burkholderia cenocepacia; assay: Antimicrobial activity against Burkholderia cenocepacia 5007902 expressing beta-lactamase PenB4; assay type: functional; method in brief: as §1
# [5] = tested on: Escherichia coli; assay: Antimicrobial activity against Escherichia coli TOP10 harboring beta-lactamase PenB1; assay type: functional
# Method in brief: (§2)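 MICs by broth microdilution and Etest, interpreted per CLSI guidelines. Strains tested were host E. coli TOP10, and TOP10 carrying pBcSau13 (pBK-CMV vector, kanamycin-resistant) holding a Sau3AI fragment of B. cenocepacia 212 DNA that encodes PenB1.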
# [6] = tested on: Escherichia coli; assay: Antimicrobial activity against Escherichia coli TOP10; assay type: functional; method in brief: as §2
# [7] = substrate: CC(=O)OCC1=C(C(=O)O)N2C(=O)[C@@H](NC(=O)Cc3cccs3)[C@H]2SC1; conditions: Burkholderia cenocepacia; 07-34
# [8] = substrate: CC(C)(O/N=C(\C(=O)N[C@@H]1C(=O)N2C(C(=O)[O-])=C(C[n+]3ccccc3)CS[C@H]12)c1csc(N)n1)C(=O)O; conditions: Burkholderia cenocepacia; 07-34
# [9] = substrate: CC1(C)S[C@@H]2[C@H](NC(=O)Cc3ccccc3)C(=O)N2[C@H]1C(=O)O; conditions: Burkholderia cenocepacia; 07-34
# [10] = substrate: CC1(C)S[C@@H]2[C@H](NC(=O)[C@H](C(=O)O)c3ccsc3)C(=O)N2[C@H]1C(=O)O; conditions: Burkholderia cenocepacia; 07-34
# [11] = substrate: CC1(C)S[C@@H]2[C@H](NC(=O)[C@H](N)c3ccccc3)C(=O)N2[C@H]1C(=O)O; conditions: Burkholderia cenocepacia; 07-34
# [12] = substrate: CCN1CCN(C(=O)N[C@@H](C(=O)N[C@@H]2C(=O)N3[C@@H]2SC(C)(C)[C@@H]3C(=O)O)c2ccccc2)C(=O)C1=O; conditions: Burkholderia cenocepacia; 07-34
# [13] = substrate: CO/N=C(\C(=O)N[C@@H]1C(=O)N2C(C(=O)O)=C(COC(C)=O)CS[C@H]12)c1csc(N)n1; conditions: Burkholderia cenocepacia; 07-34
# [14] = substrate: CO/N=C(\C(=O)N[C@@H]1C(=O)N2C(C(=O)O)=C(COC(N)=O)CS[C@H]12)c1ccco1; conditions: Burkholderia cenocepacia; 07-34
# [15] = substrate: CO/N=C(\C(=O)N[C@@H]1C(=O)N2C(C(=O)[O-])=C(C[N+]3(C)CCCC3)CS[C@H]12)c1csc(N)n1; conditions: Burkholderia cenocepacia; 07-34
# [16] = substrate: C[C@@H](O)[C@H]1C(=O)N2C(C(=O)O)=C(SCCNC=N)C[C@H]12; conditions: Burkholderia cenocepacia; 07-34
# [17] = substrate: C[C@@H](O)[C@H]1C(=O)N2C(C(=O)O)=C(S[C@@H]3CN[C@H](C(=O)N(C)C)C3)[C@H](C)[C@H]12; conditions: Burkholderia cenocepacia; 07-34
# [18] = substrate: C[C@H]1[C@H](NC(=O)/C(=N\OC(C)(C)C(=O)O)c2csc(N)n2)C(=O)N1S(=O)(=O)O; conditions: Burkholderia cenocepacia; 07-34
# [19] = substrate: CC(=O)OCC1=C(C(=O)O)N2C(=O)[C@@H](NC(=O)Cc3cccs3)[C@H]2SC1; conditions: Burkholderia cenocepacia; 07-34; remark: listed apart in the source
# [20] = substrate: CC(C)(O/N=C(\C(=O)N[C@@H]1C(=O)N2C(C(=O)[O-])=C(C[n+]3ccccc3)CS[C@H]12)c1csc(N)n1)C(=O)O; conditions: Burkholderia cenocepacia; 07-34; remark: listed apart in the source
# [21] = substrate: CC1(C)S[C@@H]2[C@H](NC(=O)Cc3ccccc3)C(=O)N2[C@H]1C(=O)O; conditions: Burkholderia cenocepacia; 07-34; remark: listed apart in the source
# [22] = substrate: CC1(C)S[C@@H]2[C@H](NC(=O)[C@H](C(=O)O)c3ccsc3)C(=O)N2[C@H]1C(=O)O; conditions: Burkholderia cenocepacia; 07-34; remark: listed apart in the source
# [23] = substrate: CC1(C)S[C@@H]2[C@H](NC(=O)[C@H](N)c3ccccc3)C(=O)N2[C@H]1C(=O)O; conditions: Burkholderia cenocepacia; 07-34; remark: listed apart in the source
# [24] = substrate: CCN1CCN(C(=O)N[C@@H](C(=O)N[C@@H]2C(=O)N3[C@@H]2SC(C)(C)[C@@H]3C(=O)O)c2ccccc2)C(=O)C1=O; conditions: Burkholderia cenocepacia; 07-34; remark: listed apart in the source
# [25] = substrate: CO/N=C(\C(=O)N[C@@H]1C(=O)N2C(C(=O)O)=C(COC(C)=O)CS[C@H]12)c1csc(N)n1; conditions: Burkholderia cenocepacia; 07-34; remark: listed apart in the source
# [26] = substrate: CO/N=C(\C(=O)N[C@@H]1C(=O)N2C(C(=O)O)=C(COC(N)=O)CS[C@H]12)c1ccco1; conditions: Burkholderia cenocepacia; 07-34; remark: listed apart in the source
# [27] = substrate: CO/N=C(\C(=O)N[C@@H]1C(=O)N2C(C(=O)[O-])=C(C[N+]3(C)CCCC3)CS[C@H]12)c1csc(N)n1; conditions: Burkholderia cenocepacia; 07-34; remark: listed apart in the source
# [28] = substrate: C[C@@H](O)[C@H]1C(=O)N2C(C(=O)O)=C(SCCNC=N)C[C@H]12; conditions: Burkholderia cenocepacia; 07-34; remark: listed apart in the source
# [29] = substrate: C[C@@H](O)[C@H]1C(=O)N2C(C(=O)O)=C(S[C@@H]3CN[C@H](C(=O)N(C)C)C3)[C@H](C)[C@H]12; conditions: Burkholderia cenocepacia; 07-34; remark: listed apart in the source
# [30] = substrate: C[C@H]1[C@H](NC(=O)/C(=N\OC(C)(C)C(=O)O)c2csc(N)n2)C(=O)N1S(=O)(=O)O; conditions: Burkholderia cenocepacia; 07-34; remark: listed apart in the source
molecule,measurement,setting,value
CO/N=C(\C(=O)N[C@@H]1C(=O)N2C(C(=O)[O-])=C(C[N+]3(C)CCCC3)CS[C@H]12)c1csc(N)n1,MIC,[1],32 µg/mL
same,MIC,[2],64 µg/mL
same,MIC,[3],64 µg/mL
same,MIC,[4],1 µg/mL
CO/N=C(\C(=O)N[C@@H]1C(=O)N2C(C(=O)O)=C(COC(N)=O)CS[C@H]12)c1ccco1 [CEFUROXIME],MIC,[1],16 µg/mL
same,MIC,[2],512 µg/mL
same,MIC,[3],512 µg/mL
same,MIC,[4],32 µg/mL
same,MIC,[5],16 µg/mL
same,MIC,[6],8 µg/mL
CO[C@@]1(NC(=O)Cc2cccs2)C(=O)N2C(C(=O)O)=C(COC(N)=O)CS[C@@H]21 [CEFOXITIN],MIC,[1],512 µg/mL
same,MIC,[2],512 µg/mL
same,MIC,[3],512 µg/mL
same,MIC,[4],512 µg/mL
same,MIC,[5],8 µg/mL
same,MIC,[6],8 µg/mL
CC(C)(O/N=C(\C(=O)N[C@@H]1C(=O)N2C(C(=O)[O-])=C(C[n+]3ccccc3)CS[C@H]12)c1csc(N)n1)C(=O)O [CEFTAZIDIME],MIC,[1],4 µg/mL
same,MIC,[2],32 µg/mL
same,MIC,[3],16 µg/mL
same,MIC,[4],0.25 µg/mL
same,MIC,[5],1 µg/mL
same,MIC,[6],0.5 µg/mL
CO/N=C(\C(=O)N[C@@H]1C(=O)N2C(C(=O)O)=C(COC(C)=O)CS[C@H]12)c1csc(N)n1 [CEFOTAXIME],MIC,[1],1 µg/mL
same,MIC,[2],512 µg/mL
same,MIC,[3],512 µg/mL
same,MIC,[4],4 µg/mL
same,MIC,[5],0.25 µg/mL
same,MIC,[6],0.06 µg/mL
B1,Km,[7],100 µM
same,kcat,[7],300 s⁻¹
same,Km,[8],3000 µM
same,kcat,[8],1.5 s⁻¹
same,Km,[9],25 µM
same,kcat,[9],130 s⁻¹
same,Km,[10],60 µM
same,kcat,[10],15 s⁻¹
same,Km,[11],100 µM
same,kcat,[11],70 s⁻¹
same,Km,[12],10 µM
same,kcat,[12],5 s⁻¹
same,Km,[13],150 µM
same,kcat,[13],20 s⁻¹
same,Km,[14],80 µM
same,kcat,[14],170 s⁻¹
same,Km,[15],1000 µM
same,kcat,[15],10 s⁻¹
same,Km,[16],60 µM
same,kcat,[16],0.1 s⁻¹
same,Km,[17],2500 µM
same,kcat,[17],1 s⁻¹
same,Km,[18],2500 µM
same,kcat,[18],30 s⁻¹
same,kcat/Km,[19],3e+06 M⁻¹ s⁻¹
same,kcat/Km,[20],500000 M⁻¹ s⁻¹
same,kcat/Km,[21],5.2e+06 M⁻¹ s⁻¹
same,kcat/Km,[22],250000 M⁻¹ s⁻¹
same,kcat/Km,[23],700000 M⁻¹ s⁻¹
same,kcat/Km,[24],500000 M⁻¹ s⁻¹
same,kcat/Km,[25],130000 M⁻¹ s⁻¹
same,kcat/Km,[26],2.1e+06 M⁻¹ s⁻¹
same,kcat/Km,[27],1e+07 M⁻¹ s⁻¹
same,kcat/Km,[28],2e+06 M⁻¹ s⁻¹
same,kcat/Km,[29],500 M⁻¹ s⁻¹
same,kcat/Km,[30],1e+07 M⁻¹ s⁻¹
